Results from different studies.
Each line is one published result; the experiments were not run side by side.
Target: Cytochrome P450 2C9 (CYP2C9, Homo sapiens, UniProt P11712)
Read-out: enzyme activity
Action: inhibitor

C=CC(=O)Nc1cc(Nc2nccc(Nc3cc(Cl)c(F)cc3C(C)(C)O)n2)c(OC)cc1N1CC[C@@H](N(C)C)C1
inhibition (human, liver microsomes; 10 µM): < 20%

Cc1cccc(F)c1N1CCC(N2Cc3cn(CC(C)(F)F)nc3N(Cc3ccccc3C(F)(F)F)C2=O)CC1
IC50 (human, liver microsomes): > 10 µM

CC(=O)c1cccc(OCc2cc(C(=O)N(C)[C@@H](C)c3ccccn3)no2)c1
IC50 (human, liver microsomes): 6.3 µM

NC(=O)C1CCN(C(=O)Cc2ccc(N(CCCO)Cc3cnc4nc(N)nc(N)c4n3)cc2)CC1
inhibition (luciferase; 10 µM): -7.8%

CC1(CO)C(O[C@@H]2O[C@H](C(=O)O)[C@@H](O)[C@H](O)[C@H]2O)CC[C@@]2(C)C1CC[C@]1(C)C2CC=C2[C@H]3CC(C)(C)[C@H](O)[C@@H](O)[C@]3(CO)[C@H](O)C[C@]21C (stereo partly shown)
IC50 (mass spectrometry; human, liver microsomes): > 90 µg/mL

O=C(Nc1c2c(cc3c1CCC3)CCC2)NS(=O)(=O)/C=C/c1nccs1
inhibition (human, liver microsomes; 2 µM, pH 7.4): 21.4%

CCc1cc(/C(C)=N/OCc2ccc(C3CCCCC3)c(C(F)(F)F)c2)ccc1CN1CC(C(=O)O)C1
inhibition (human, liver microsomes; 200 µM, 20 min): 43.2%

C=C[C@H]1C[N@@]2CC[C@H]1C[C@@H]2[C@@H](O)c1ccnc2ccc(OC)cc12
inhibition (human, liver microsomes; 10 µM): 15%

O=C(N[C@H](Cc1c[nH]c2ccccc12)C(=O)Nc1ccncc1)c1ccc(-c2cc(F)ccc2F)cc1F
inhibition (human, liver microsomes; 1 µM): 92%

NC(=O)C1CCCN1C(=O)Cc1ccc(N(CCCO)Cc2cnc3nc(N)nc(N)c3n2)cc1 (stereo not shown)
inhibition (luciferase; 10 µM): -3.91%

O=C(NS(=O)(=O)c1ccc(Br)s1)c1ccc(Cl)cc1Cl
Ki (human, liver microsomes): 0.1 µM

COC(=O)C1CCN(C(=O)c2cccc(NCc3cnc4nc(N)nc(N)c4n3)c2)CC1
inhibition (luciferase; 10 µM): -4.69%

CC(=O)N1CCN(c2ccc(OCC3COC(Cn4ccnc4)(c4ccc(Cl)cc4Cl)O3)cc2)CC1 (stereo not shown)
inhibition (human, liver microsomes; 1 µM): 24%
